From ChEMBL document CHEMBL3120055, “HPLC-based activity profiling for GABAA receptor modulators in Adenocarpus cincinnatus” (J Nat Prod, 2014) come the findings set out here.

For experiment [1], the species on record is Rattus norvegicus. Put plainly: Positive allosteric modulation of rat alpha1beta2gamma2S GABAA receptor expressed in Xenopus laevis oocytes assessed as potentiation of GABA-induced chloride current at 100 uM by two-microelectrode voltage clamp electrophysiology relative to control. The format is cell-based.
For experiment [2], the species on record is Rattus norvegicus. Put plainly: Positive allosteric modulation of rat alpha1beta2gamma2S GABAA receptor expressed in Xenopus laevis oocytes assessed as potentiation of GABA-induced chloride current by two-microelectrode voltage clamp electrophysiology relative to control. The format is cell-based. Summed up: (§1)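 Rat α1β2γ2s cRNAs (1:1:10) were injected into collagenase-treated Xenopus oocytes, which were kept at 18 °C in ND96 and recorded on days 1–5. Two-electrode clamp was held at −70 mV in bath containing 90 mM NaCl and 5 mM HEPES, pH 7.4. Compound at 0.1–300 μM was co-applied with GABA EC5–10 by fast perfusion, with 1% DMSO final. Enhancement is I(GABA+Comp)/IGABA − 1, given as mean ± SE from four oocytes across three batches.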

Experiment [3] can be described thus: Positive allosteric modulation of rat alpha1beta2gamma2S GABAA receptor expressed in Xenopus laevis oocytes assessed as potentiation of GABA-induced chloride current by two-microelectrode voltage clamp electrophysiology. The format is cell-based. The method in brief: as §1
Experiment [4] is filed under the species Rattus norvegicus. The experiment in a line: Agonist activity at rat alpha1beta2gamma2S GABAA receptor expressed in Xenopus laevis oocytes assessed as direct activation of chloride current in absence of GABA at 0.1 to 30 uM by two-microelectrode voltage clamp electrophysiology.
The species entered for experiment [5] is Rattus norvegicus. Put plainly: Positive allosteric modulation of rat alpha1beta2gamma2S GABAA receptor expressed in Xenopus laevis oocytes assessed as potentiation of GABA-induced chloride current at 300 uM by two-microelectrode voltage clamp electrophysiology. It counts as cell-based. The method in brief: as §1
For experiment [6], the species on record is Rattus norvegicus. The experiment in a line: Positive allosteric modulation of rat alpha1beta2gamma2S GABAA receptor expressed in Xenopus laevis oocytes assessed as potentiation of GABA-induced chloride current at 1 uM by two-microelectrode voltage clamp electrophysiology relative to control. The format is cell-based. Summed up: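 Rat α1β2γ2s cRNAs (1:1:10) injected into collagenase-defolliculated oocytes, kept at 18 °C in ND96 with penicillin-streptomycin, and recorded on days 1–5. Test agent applied by fast perfusion with GABA EC5–10 in 1% DMSO final. Enhancement = I(GABA+Comp)/IGABA − 1.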

Structures are written as SMILES. Active and inactive are the calls of the source. The rule behind the calls is not given here.

Consider `CC(C)=CCc1c(O)ccc2c(=O)c(-c3ccc(O)cc3)coc12`, for which the %max in the experiment listed under Rattus norvegicus [1] stood at 192%.

For `CO[C@H](Cc1ccccc1)C(=O)c1ccc(O)cc1O`, in the experiment filed under Rattus norvegicus [1], the %max came to 88.8%.

Turning to `CC(C)=CCc1c(O)ccc2c1O[C@H](c1ccc(O)cc1)[C@@H](O)C2=O`, in the experiment listed under Rattus norvegicus [1], the %max came out at 272%.

Regarding `CC(C)=CCc1c(O)ccc2c1OCC(c1ccc(O)cc1O)C2=O` (stereo unspecified), in the experiment filed under Rattus norvegicus [1], the %max was determined as 361%.

On to `O=C1c2ccc(O)cc2O[C@H](c2ccccc2)[C@H]1O`, for which the %max in the experiment listed under Rattus norvegicus [1] came to 11.7%.

One may read the Emax as the size of the effect at its maximum, as opposed to the concentration needed. For orientation: EC50 means the concentration at which the effect is half-maximal. Take `CC(C)=CCc1c(O)ccc2c(=O)c(-c3ccc(O)cc3O)coc12`: the Emax in the experiment filed under Rattus norvegicus [2] came to 553%. The concentration for a half-maximal effect (EC50) in experiment [3] came to 2.8 µM. The %max in the experiment listed under Rattus norvegicus [1] turned out to be 560%. In addition, the result in the experiment listed under Rattus norvegicus [4] was inactive.

Turning to `CC(C)=CCc1cc2c(c(CC=C(C)C)c1O)O[C@H](c1ccc(O)cc1)[C@@H](O)C2=O`, the %max in the experiment listed under Rattus norvegicus [1] was determined as 287%.

With `Oc1ccc2c(c1)OC[C@H]1c3cc4ccoc4cc3O[C@@H]21`, in the experiment listed under Rattus norvegicus [1], the %max came out at 213%.

For `CO/C(=C\c1ccccc1)C(=O)c1ccc(O)cc1O`, the %max in the experiment listed under Rattus norvegicus [1] was found to be 228%.

As to `CC(C)=CCc1cc2c(cc1O)O[C@H]1c3ccc(O)c(O)c3OC[C@@H]21`, the Emax in the experiment filed under Rattus norvegicus [2] was found to be 491%. Besides, in experiment [3], the EC50 was 18.8 µM. For the same compound, the %max in the experiment filed under Rattus norvegicus [1] was 454%. Besides, the outcome in the experiment listed under Rattus norvegicus [5] and in the experiment listed under Rattus norvegicus [4] was inactive.

Regarding `CC(C)(O)CCc1cc2c(cc1O)O[C@H]1c3ccc(O)cc3OC[C@@H]21`, the Emax in the experiment listed under Rattus norvegicus [2] came out at 640%. Also, the EC50 in experiment [3] came out at 8.6 µM. The %max in the experiment listed under Rattus norvegicus [1] stood at 489%. Besides, the outcome in the experiment listed under Rattus norvegicus [5] and in the experiment filed under Rattus norvegicus [4] was inactive.

Consider `CC(C)=CCc1cc2c(cc1O)OCC(c1ccc(O)cc1O)C2=O` (stereo unspecified), for which, in the experiment listed under Rattus norvegicus [1], the %max is 199%.

Consider `CC1(C)C=Cc2cc3c(cc2O1)O[C@H]1c2ccc(O)cc2OC[C@@H]31` [ISONEORAUTENOL], for which the Emax in the experiment listed under Rattus norvegicus [2] is 771%. In experiment [3], the EC50 was 40.7 µM. For the same compound, the %max in the experiment filed under Rattus norvegicus [1] stood at 388%. Also, the result in the experiment filed under Rattus norvegicus [5] and in the experiment listed under Rattus norvegicus [4] was inactive.

For `CN1C(=O)CN=C(c2ccccc2)c2cc(Cl)ccc21`, the Activity in the experiment filed under Rattus norvegicus [6] is 231%.

As for `Oc1ccc2c(c1)OC[C@H]1c3cc4c(cc3O[C@@H]21)OCO4`, the %max in the experiment listed under Rattus norvegicus [1] was determined as 238%.

For `CC(C)=CCc1c(O)c(CCC(C)(C)O)cc2c1O[C@H](c1ccc(O)cc1)[C@@H](O)C2=O`, in the experiment filed under Rattus norvegicus [1], the %max was -26%.
